From paper PMC3947009 (ACS Chemical Biology, 2013)
“And” between values parts separate entries of the source, which are not always exact repeats. Equal entries are not always repeated.

Molecular target: GluA2 LBD (S1S2J, rat GluA2-flop subunit, N754S) (Rattus norvegicus, UniProt P19491, DEL528-650/N775S/S652T/V651G)
Type: biochemical
In short: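 Trypsin-detagged LBD (residues N392-K506/P632-S775, GT linker) from E. coli Origami B(DE3), purified by ion exchange and sizing. Protein 0.017–0.1 mM in 10 mM glutamate, 25 mM NaCl, 25 mM Tris-Cl pH 7, with modulator from DMSO (1 µL per 30 µL); kept at 4 °C; synchrotron SAXS. Dimer fraction fit with monomer/dimer form factors (1FTJ); EC50 from dimerization curves; constants from simultaneous one- or two-site equilibrium fits.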

EC50 [mM]	Kd	fold lower EC50 for dimerization than HFMZ (CYTZ vs HFMZ) [×]	fold lower EC50 for dimerization than TCMZ (CYTZ vs TCMZ) [×]	Structure (SMILES)
0.1 to 0.2	~5 µM	20	10	NS(=O)(=O)c1cc2c(cc1Cl)NC(C1CC3C=CC1C3)NS2(=O)=O (centres unmarked) [CYTZ, cyclothiazide]
2 to 5	~5 µM	–	–	NS(=O)(=O)c1cc2c(cc1C(F)(F)F)NCNS2(=O)=O [HFMZ, hydroflumethiazide]
1 to 2	46.8 µM and ~50 µM	–	–	NS(=O)(=O)c1cc2c(cc1Cl)NC(C(Cl)Cl)NS2(=O)=O (centres unmarked) [TCMZ, trichlormethiazide]
